Data taken from ChEMBL document CHEMBL1649247, “Fluoroquinolone resistance in Mycobacterium tuberculosis and mutations in gyrA and gyrB” (2009).
In brackets after ≈: the same amount, converted by molar mass. Activity calls are given as the source filed them. No cut-off for these calls is given here.

Each compound was assayed on Mycobacterium tuberculosis (assay: Antimycobacterial activity against Mycobacterium tuberculosis 08-0781 assessed as microbial susceptibility by agar proportion method).
Assay type: functional, organism-based
Summary of the method: (§1)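 Clinical isolates freshly subcultured on Löwenstein-Jensen medium, held at 37°C no longer than 4 weeks. Fluoroquinolone stocks 1 mg/ml in 0.1 N NaOH, filter sterilized, kept at −20°C under 2 months. Standard proportion method on 7H11 agar; breakpoints 2 mg/liter ofloxacin, 0.5 mg/liter moxifloxacin and gatifloxacin; scored susceptible or resistant.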
With `CC1COc2c(N3CCN(C)CC3)c(F)cc3c(=O)c(C(=O)O)cn1c23` (stereo unspecified) [OFLOXACIN] the Activity was “Active”. For `COc1c(N2CCNC(C)C2)c(F)cc2c(=O)c(C(=O)O)cn(C3CC3)c12` (stereo unspecified) [GATIFLOXACIN], the Activity was “Active”. For `COc1c(N2C[C@@H]3CCCN[C@@H]3C2)c(F)cc2c(=O)c(C(=O)O)cn(C3CC3)c12` [MOXIFLOXACIN], the Activity was “Active”.

The compounds below were run on Mycobacterium tuberculosis (assay: Antimycobacterial activity against Mycobacterium tuberculosis 08-0762 by resazurin microtiter assay).
Assay type: functional
Summary of the method: (§2)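 Isolates taken from fresh Löwenstein-Jensen subcultures grown at 37°C for at most 4 weeks. Drug stocks 1 mg/ml in 0.1 N NaOH, filter sterilized, stored at −20°C less than 2 months. MIC read by resazurin microtiter assay following a previously described protocol.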
With `CC1COc2c(N3CCN(C)CC3)c(F)cc3c(=O)c(C(=O)O)cn1c23` (stereo unspecified) [OFLOXACIN] the MIC was 0.5 µg/mL (≈ 1.38 µM). `COc1c(N2CCNC(C)C2)c(F)cc2c(=O)c(C(=O)O)cn(C3CC3)c12` (stereo unspecified) [GATIFLOXACIN] gave an MIC of at most 0.062 µg/mL. `COc1c(N2C[C@@H]3CCCN[C@@H]3C2)c(F)cc2c(=O)c(C(=O)O)cn(C3CC3)c12` [MOXIFLOXACIN] showed an MIC of at most 0.125 µg/mL.

What follows are compounds tested on Mycobacterium tuberculosis (assay: Antimycobacterial activity against Mycobacterium tuberculosis 08-0781 by resazurin microtiter assay).
Assay type: functional
Summary of the method: as §2
`CC1COc2c(N3CCN(C)CC3)c(F)cc3c(=O)c(C(=O)O)cn1c23` (stereo unspecified) [OFLOXACIN] was tested, and the MIC was at most 0.25 µg/mL. Work on `COc1c(N2CCNC(C)C2)c(F)cc2c(=O)c(C(=O)O)cn(C3CC3)c12` (stereo unspecified) [GATIFLOXACIN] yielded an MIC of at most 0.062 µg/mL. In the case of `COc1c(N2C[C@@H]3CCCN[C@@H]3C2)c(F)cc2c(=O)c(C(=O)O)cn(C3CC3)c12` [MOXIFLOXACIN], the MIC is reported as at most 0.125 µg/mL.

Each compound was assayed on Mycobacterium tuberculosis (assay: Antimycobacterial activity against Mycobacterium tuberculosis 08-0789 assessed as microbial susceptibility by agar proportion method).
Assay type: functional, organism-based
Summary of the method: as §1
With `CC1COc2c(N3CCN(C)CC3)c(F)cc3c(=O)c(C(=O)O)cn1c23` (stereo unspecified) [OFLOXACIN] the Activity was “Active”. With `COc1c(N2CCNC(C)C2)c(F)cc2c(=O)c(C(=O)O)cn(C3CC3)c12` (stereo unspecified) [GATIFLOXACIN] the Activity was “Active”. In the case of `COc1c(N2C[C@@H]3CCCN[C@@H]3C2)c(F)cc2c(=O)c(C(=O)O)cn(C3CC3)c12` [MOXIFLOXACIN], the Activity is reported as “Active”.

These compounds were tested on Mycobacterium tuberculosis (assay: Antimycobacterial activity against Mycobacterium tuberculosis 08-0782 by resazurin microtiter assay).
Assay type: functional
Summary of the method: as §2
For `CC1COc2c(N3CCN(C)CC3)c(F)cc3c(=O)c(C(=O)O)cn1c23` (stereo unspecified) [OFLOXACIN], the MIC was 0.5 µg/mL (≈ 1.38 µM). Compound `COc1c(N2CCNC(C)C2)c(F)cc2c(=O)c(C(=O)O)cn(C3CC3)c12` (stereo unspecified) [GATIFLOXACIN] has an MIC of 0.125 µg/mL (≈ 0.333 µM). `COc1c(N2C[C@@H]3CCCN[C@@H]3C2)c(F)cc2c(=O)c(C(=O)O)cn(C3CC3)c12` [MOXIFLOXACIN] was tested, and the MIC was at most 0.125 µg/mL.

These compounds were tested on Mycobacterium tuberculosis (assay: Antimycobacterial activity against Mycobacterium tuberculosis 08-0764 by resazurin microtiter assay).
Assay type: functional
Summary of the method: as §2
In the case of `CC1COc2c(N3CCN(C)CC3)c(F)cc3c(=O)c(C(=O)O)cn1c23` (stereo unspecified) [OFLOXACIN], the MIC is reported as 0.5 µg/mL (≈ 1.38 µM). `COc1c(N2CCNC(C)C2)c(F)cc2c(=O)c(C(=O)O)cn(C3CC3)c12` (stereo unspecified) [GATIFLOXACIN] showed an MIC of at most 0.062 µg/mL. With `COc1c(N2C[C@@H]3CCCN[C@@H]3C2)c(F)cc2c(=O)c(C(=O)O)cn(C3CC3)c12` [MOXIFLOXACIN] the MIC was at most 0.125 µg/mL.

These compounds were tested on Mycobacterium tuberculosis (assay: Antimycobacterial activity against Mycobacterium tuberculosis 08-0774 by resazurin microtiter assay).
Assay type: functional
Summary of the method: as §2
In the case of `CC1COc2c(N3CCN(C)CC3)c(F)cc3c(=O)c(C(=O)O)cn1c23` (stereo unspecified) [OFLOXACIN], the MIC is reported as at most 0.25 µg/mL. Work on `COc1c(N2CCNC(C)C2)c(F)cc2c(=O)c(C(=O)O)cn(C3CC3)c12` (stereo unspecified) [GATIFLOXACIN] yielded an MIC of at most 0.062 µg/mL. `COc1c(N2C[C@@H]3CCCN[C@@H]3C2)c(F)cc2c(=O)c(C(=O)O)cn(C3CC3)c12` [MOXIFLOXACIN] was tested, and the MIC was at most 0.125 µg/mL.

Each compound was assayed on Mycobacterium tuberculosis (assay: Antimycobacterial activity against Mycobacterium tuberculosis 08-0782 assessed as microbial susceptibility by agar proportion method).
Assay type: functional, organism-based
Summary of the method: as §1
For `CC1COc2c(N3CCN(C)CC3)c(F)cc3c(=O)c(C(=O)O)cn1c23` (stereo unspecified) [OFLOXACIN], the Activity was “Active”. In the case of `COc1c(N2CCNC(C)C2)c(F)cc2c(=O)c(C(=O)O)cn(C3CC3)c12` (stereo unspecified) [GATIFLOXACIN], the Activity is reported as “Active”. In the case of `COc1c(N2C[C@@H]3CCCN[C@@H]3C2)c(F)cc2c(=O)c(C(=O)O)cn(C3CC3)c12` [MOXIFLOXACIN], the Activity is reported as “Active”.

These compounds were tested on Mycobacterium tuberculosis (assay: Antimycobacterial activity against Mycobacterium tuberculosis 08-0789 by resazurin microtiter assay).
Assay type: functional
Summary of the method: as §2
`CC1COc2c(N3CCN(C)CC3)c(F)cc3c(=O)c(C(=O)O)cn1c23` (stereo unspecified) [OFLOXACIN] was tested, and the MIC was 0.5 µg/mL (≈ 1.38 µM). With `COc1c(N2CCNC(C)C2)c(F)cc2c(=O)c(C(=O)O)cn(C3CC3)c12` (stereo unspecified) [GATIFLOXACIN] the MIC was at most 0.062 µg/mL. For `COc1c(N2C[C@@H]3CCCN[C@@H]3C2)c(F)cc2c(=O)c(C(=O)O)cn(C3CC3)c12` [MOXIFLOXACIN], the MIC was at most 0.125 µg/mL.

What follows are compounds tested on Mycobacterium tuberculosis (assay: Antimycobacterial activity against Mycobacterium tuberculosis 08-0764 assessed as microbial susceptibility by agar proportion method).
Assay type: functional, organism-based
Summary of the method: as §1
For `CC1COc2c(N3CCN(C)CC3)c(F)cc3c(=O)c(C(=O)O)cn1c23` (stereo unspecified) [OFLOXACIN], the Activity was “Active”. `COc1c(N2CCNC(C)C2)c(F)cc2c(=O)c(C(=O)O)cn(C3CC3)c12` (stereo unspecified) [GATIFLOXACIN] was tested, and the Activity was “Active”. In the case of `COc1c(N2C[C@@H]3CCCN[C@@H]3C2)c(F)cc2c(=O)c(C(=O)O)cn(C3CC3)c12` [MOXIFLOXACIN], the Activity is reported as “Active”.

The compounds below were run on Mycobacterium tuberculosis (assay: Antimycobacterial activity against Mycobacterium tuberculosis 08-0762 assessed as microbial susceptibility by agar proportion method).
Assay type: functional, organism-based
Summary of the method: as §1
`CC1COc2c(N3CCN(C)CC3)c(F)cc3c(=O)c(C(=O)O)cn1c23` (stereo unspecified) [OFLOXACIN] was tested, and the Activity was “Active”. In the case of `COc1c(N2CCNC(C)C2)c(F)cc2c(=O)c(C(=O)O)cn(C3CC3)c12` (stereo unspecified) [GATIFLOXACIN], the Activity is reported as “Active”. With `COc1c(N2C[C@@H]3CCCN[C@@H]3C2)c(F)cc2c(=O)c(C(=O)O)cn(C3CC3)c12` [MOXIFLOXACIN] the Activity was “Active”.

The compounds below were run on Mycobacterium tuberculosis (assay: Antimycobacterial activity against Mycobacterium tuberculosis 08-0774 assessed as microbial susceptibility by agar proportion method).
Assay type: functional, organism-based
Summary of the method: as §1
For `CC1COc2c(N3CCN(C)CC3)c(F)cc3c(=O)c(C(=O)O)cn1c23` (stereo unspecified) [OFLOXACIN], the Activity was “Active”. `COc1c(N2CCNC(C)C2)c(F)cc2c(=O)c(C(=O)O)cn(C3CC3)c12` (stereo unspecified) [GATIFLOXACIN] was tested, and the Activity was “Active”. With `COc1c(N2C[C@@H]3CCCN[C@@H]3C2)c(F)cc2c(=O)c(C(=O)O)cn(C3CC3)c12` [MOXIFLOXACIN] the Activity was “Active”.
